According to ChEMBL document CHEMBL4130569, “Structure Optimization of Aloperine Derivatives as HIV-1 Entry Inhibitors” (ACS Med Chem Lett, 2017):
Active and inactive are the calls of the source. The calls are words filed in the database; no cut-off is given here.

Key:
[1] = Cytotoxicity in human MT4 cells assessed as reduction of cell viability incubated for 3 days by CytoTox-Glo cytotoxicity assay; assay type: cell-based
[2] = tested on: Human immunodeficiency virus 1; assay: Antiviral activity against HIV1 NL4-3 infected in human MT4 cells after 3 days by luciferase reporter gene assay; assay type: functional, organism-based; conditions: Human immunodeficiency virus 1, NL4-3, MT4, 72 h
[3] = Cytotoxicity in MDCK cells assessed as reduction of cell viability incubated for 2 days by CytoTox-Glo cytotoxicity assay; assay type: cell-based, Canis lupus familiaris; conditions: dog
Influenza A virus = assay: Antiviral activity against Influenza A virus (A/Puerto Rico/8/1934(H1N1)) infected in MDCK cells assessed as inhibition of virus-induced cytopathic effect incubated for 48 hrs by Cell-titer-Glo assay; assay type: functional, organism-based
[4] = Selectivity index, ratio of EC50 for antiviral activity against influenza A virus (A/Puerto Rico/8/1934(H1N1)) infected in MDCK cells to EC50 for antiviral activity against HIV1 NL4-3 infected in human MT4 cells
[5] = biological target: Envelope glycoprotein gp160 (Human immunodeficiency virus 1) (UniProt Q6QLK5); assay: Induction of conformational changes in HIV1 NLDH120 envelope glycoprotein gp120 transfected in COS cells assessed as increase in gp120 binding of monoclonal antibody 17b at 10 uM after 48 hrs by FACS; assay type: cell-based
Chain of Envelope glycoprotein gp160 (Human immunodeficiency virus 1) (Q6QLK5 1-814): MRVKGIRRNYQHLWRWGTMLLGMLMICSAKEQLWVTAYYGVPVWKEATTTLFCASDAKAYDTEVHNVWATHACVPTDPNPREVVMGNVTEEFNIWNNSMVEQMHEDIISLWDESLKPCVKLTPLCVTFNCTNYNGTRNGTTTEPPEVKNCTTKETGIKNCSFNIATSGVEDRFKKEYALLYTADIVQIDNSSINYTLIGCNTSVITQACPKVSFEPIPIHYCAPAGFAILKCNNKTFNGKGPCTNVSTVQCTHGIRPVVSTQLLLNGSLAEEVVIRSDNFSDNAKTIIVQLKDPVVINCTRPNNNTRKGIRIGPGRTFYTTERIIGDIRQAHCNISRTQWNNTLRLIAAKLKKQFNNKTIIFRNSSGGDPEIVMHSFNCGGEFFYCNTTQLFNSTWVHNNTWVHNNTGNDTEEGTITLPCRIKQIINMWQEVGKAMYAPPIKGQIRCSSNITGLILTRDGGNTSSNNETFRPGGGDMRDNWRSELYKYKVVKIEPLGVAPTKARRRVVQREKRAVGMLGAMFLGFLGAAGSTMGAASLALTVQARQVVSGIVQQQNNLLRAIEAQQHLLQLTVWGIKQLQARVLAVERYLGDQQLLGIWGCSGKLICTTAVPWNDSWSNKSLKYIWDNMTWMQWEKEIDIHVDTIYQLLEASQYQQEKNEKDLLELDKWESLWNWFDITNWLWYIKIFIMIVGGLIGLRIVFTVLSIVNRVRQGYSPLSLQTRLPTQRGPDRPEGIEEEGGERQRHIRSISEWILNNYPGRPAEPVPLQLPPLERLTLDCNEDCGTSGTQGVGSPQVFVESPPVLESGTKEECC

[6] = Selectivity index, ratio of CC50 for human MT4 cells […] NL4-3 infected in human MT4 cells; assay type: toxicity, cell-based; conditions: MT4 cells and HIV1 NL4-3 infected MT4 cells, read-out: Ratio CC50/EC50
[7] = tested on: Human immunodeficiency virus 1; assay: Potency index, ratio of EC50 for aloperine to EC50 for test compound for antiviral activity against HIV1 NL4-3 infected in human MT4 cells after 3 days by luciferase reporter gene assay; assay type: functional
[8] = tested on: Human immunodeficiency virus 1; assay: Inhibition of HIV1-mediated cellular entry in HIV1 NL4-3 VPR-GFP infected human TZM-bl cells incubated for 2 hrs by confocal microscopy; assay type: functional, organism-based
Summary of the method: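 TZM-bl cells were infected with NL4-3/Vpr-GFP virus, with or without test compound at 1 µM, for 2 h. Nuclei were stained with DAPI 2 h post infection, and confocal microscopy imaged GFP. Cytosolic GFP dispersal marked entry; GFP puncta marked virus arrested at the cell or endosomal membrane. Uninfected DAPI-stained cells served as background.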

## O=C(Cc1ccc(OC(F)(F)F)cc1)NCCCCN1CCC[C@@H]2C[C@H]3C[C@H](CN4CCCC[C@H]34)[C@@H]21
[1]
  CC50 at 72 h: > 40 µM
[2]
  EC50: 2.8 µM

## O=C(CCc1ccc(OC(F)(F)F)cc1)NCCCCN1CCCC2=C[C@H]3C[C@H](CN4CCCC[C@H]34)[C@@H]21
[1]
  CC50 at 72 h: > 40 µM
[2]
  EC50: > 3 µM

## O=S(=O)(Cc1ccc(OC(F)(F)F)cc1)NCCCCN1CCCC2=C[C@H]3C[C@H](CN4CCCC[C@H]34)[C@@H]21
[1]
  CC50 at 72 h: 35.7 µM
[2]
  EC50: > 3 µM

## O=C(Cc1ccc2c(c1)OCO2)NCCCCN1CCCC2=C[C@H]3C[C@H](CN4CCCC[C@H]34)[C@@H]21
[1]
  CC50 at 72 h: > 40 µM
[2]
  EC50: > 3 µM

## O=C(NCCCCN1CCCC2=C[C@H]3C[C@H](CN4CCCC[C@H]34)[C@@H]21)C(=O)c1ccc(C(F)(F)F)cc1
[1]
  CC50 at 72 h: > 40 µM
[3]
  CC50 at 48 h: > 80 µM
[2]
  EC50: 0.99 µM
Influenza A virus; mdck
  EC50: Not Active

## O=C(Cc1ccc(Br)cc1)NCCCCN1CCCC2=C[C@H]3C[C@H](CN4CCCC[C@H]34)[C@@H]21
[1]
  CC50 at 72 h: > 40 µM
[2]
  EC50: 1.32 µM

## O=C(Cc1ccc(C(F)(F)F)cc1)NCCCCN1CCCC2=C[C@H]3C[C@H](CN4CCCC[C@H]34)[C@@H]21
[1]
  CC50 at 72 h: > 40 µM
[3]
  CC50 at 48 h: > 80 µM
[2]
  EC50: 0.81 µM
Influenza A virus; mdck
  EC50: Not Active

## CC(C)(C)c1ccc(CC(=O)NCCCCN2CCCC3=C[C@H]4C[C@H](CN5CCCC[C@H]45)[C@@H]32)cc1
[1]
  CC50 at 72 h: > 40 µM
[2]
  EC50: 2.09 µM

## C1=C2CCCN[C@H]2[C@@H]2C[C@H]1[C@H]1CCCCN1C2
[4]
  Ratio EC50: 7
[1]
  CC50 at 72 h: > 86 µM
[3]
  CC50 at 48 h: > 80 µM

## O=C(Cc1ccc(S(=O)(=O)C(F)(F)F)cc1)NCCCCN1CCC[C@H]2C[C@H]3C[C@H](CN4CCCC[C@H]34)[C@@H]21
[1]
  CC50 at 72 h: > 40 µM
[2]
  EC50: > 3 µM

## CS(=O)(=O)c1ccc(CC(=O)NCCCCN2CCCC3=C[C@H]4C[C@H](CN5CCCC[C@H]45)[C@@H]32)cc1
[1]
  CC50 at 72 h: > 40 µM
[2]
  EC50: > 3 µM

## CC(C)(C)c1ccc(C(=O)NCCCCN2CCCC3=C[C@H]4C[C@H](CN5CCCC[C@H]45)[C@@H]32)cc1
[1]
  CC50 at 72 h: 12.9 µM
[2]
  EC50: 2.15 µM

## O=C(NCCCCN1CCCC2=C[C@H]3C[C@H](CN4CCCC[C@H]34)[C@@H]21)c1ccc(-c2cccs2)cc1
[1]
  CC50 at 72 h: 16.2 µM
[2]
  EC50: > 3 µM

## O=C(NCCCCN1CCCC2=C[C@H]3C[C@H](CN4CCCC[C@H]34)[C@@H]21)c1ccc(CNS(=O)(=O)C(F)(F)F)cc1
[1]
  CC50 at 72 h: > 40 µM

## O=C(NCCCCN1CCCC2=C[C@H]3C[C@H](CN4CCCC[C@H]34)[C@@H]21)c1ccc2c(c1)OCO2
[1]
  CC50 at 72 h: > 40 µM
[2]
  EC50: > 3 µM

## O=C(Cc1ccc(S(=O)(=O)C(F)(F)F)cc1)NCCCCN1CCCC2=C[C@H]3C[C@H](CN4CCCC[C@H]34)[C@@H]21
[5]
  Activity: Active
[1]
  CC50 at 72 h: 28.8 µM
[3]
  CC50 at 48 h: > 80 µM
[2]
  EC50: 0.12 µM
Influenza A virus; mdck
  EC50: Not Active
[6]
  selectivity ratio: 240
[7]
  Ratio EC50: 15
[8]
  inhibition: Active

## O=C(NCCCCN1CCCC2=C[C@H]3C[C@H](CN4CCCC[C@H]34)[C@@H]21)C1CCC(F)(F)CC1
[1]
  CC50 at 72 h: > 40 µM
[2]
  EC50: 2.44 µM

## O=C(NCCCCN1CCCC2=C[C@H]3C[C@H](CN4CCCC[C@H]34)[C@@H]21)c1ccc(S(=O)(=O)F)cc1
[1]
  CC50 at 72 h: 38.5 µM

## O=C(Cc1ccc(S(=O)(=O)C(F)(F)F)cc1)NCCCCN1CCC[C@@H]2C[C@H]3C[C@H](CN4CCCC[C@H]34)[C@@H]21
[1]
  CC50 at 72 h: > 40 µM
[2]
  EC50: > 3 µM

## O=C(Cc1ccc([S+]([O-])C(F)(F)F)cc1)NCCCCN1CCCC2=C[C@H]3C[C@H](CN4CCCC[C@H]34)[C@@H]21 (some centres not stated)
[1]
  CC50 at 72 h: > 40 µM
[2]
  EC50: 1.67 µM

## O=C(Cc1ccc(OC(F)(F)F)cc1)NCCCCN1CCC[C@H]2C[C@H]3C[C@H](CN4CCCC[C@H]34)[C@@H]21
[1]
  CC50 at 72 h: > 40 µM
[2]
  EC50: 1.5 µM

## O=C(NCCCCN1CCCC2=C[C@H]3C[C@H](CN4CCCC[C@H]34)[C@@H]21)C1CCC(C(F)(F)F)CC1 (some centres not stated)
[1]
  CC50 at 72 h: > 40 µM
[2]
  EC50: > 3 µM

## O=C(NCCCCN1CCCC2=C[C@H]3C[C@H](CN4CCCC[C@H]34)[C@@H]21)c1ccc(-c2ccsc2)cc1
[1]
  CC50 at 72 h: 21.2 µM
[2]
  EC50: 1.32 µM

## O=S(=O)(NCCCCN1CCCC2=C[C@H]3C[C@H](CN4CCCC[C@H]34)[C@@H]21)c1ccc(OC(F)(F)F)cc1
[1]
  CC50 at 72 h: > 40 µM
[2]
  EC50: > 3 µM

## O=C(Cc1ccc(S(=O)(=O)CC(F)(F)F)cc1)NCCCCN1CCCC2=C[C@H]3C[C@H](CN4CCCC[C@H]34)[C@@H]21
[1]
  CC50 at 72 h: > 40 µM
[2]
  EC50: > 3 µM

## O=C(NCCCCN1CCCC2=C[C@H]3C[C@H](CN4CCCC[C@H]34)[C@@H]21)c1ccc(C(=O)c2ccccc2)cc1
[1]
  CC50 at 72 h: > 40 µM
[3]
  CC50 at 48 h: 31.6 µM
[2]
  EC50: 0.97 µM
Influenza A virus; mdck
  EC50: Not Active

## O=C(CC1CCC(F)(F)CC1)NCCCCN1CCCC2=C[C@H]3C[C@H](CN4CCCC[C@H]34)[C@@H]21
[1]
  CC50 at 72 h: > 40 µM
[2]
  EC50: 1.94 µM

## O=C(Cc1ccc(OC(F)(F)F)cc1)NCCCCN1CCCC2=C[C@H]3C[C@H](CN4CCCC[C@H]34)[C@@H]21
[3]
  CC50 at 48 h: > 80 µM
Influenza A virus; Influenza A virus, A/Puerto Rico/8/1934(H1N1), MDCK, 48 h, read-out: EC50
  EC50: 18.9 µM

## O=C(Cc1ccc(SC(F)(F)F)cc1)NCCCCN1CCCC2=C[C@H]3C[C@H](CN4CCCC[C@H]34)[C@@H]21
[1]
  CC50 at 72 h: 23.8 µM
[3]
  CC50 at 48 h: 45.1 µM
[2]
  EC50: 0.18 µM
Influenza A virus; mdck
  EC50: Not Active

## O=C(NCCCCN1CCCC2=C[C@H]3C[C@H](CN4CCCC[C@H]34)[C@@H]21)c1ccc(C(F)(F)F)c(F)c1
[1]
  CC50 at 72 h: > 40 µM
[2]
  EC50: 2.22 µM

## O=C(NCCCCN1CCCC2=C[C@H]3C[C@H](CN4CCCC[C@H]34)[C@@H]21)c1ccc(S(=O)(=O)C(F)(F)F)cc1
[1]
  CC50 at 72 h: > 40 µM
[3]
  CC50 at 48 h: > 80 µM
[2]
  EC50: 0.55 µM
Influenza A virus; mdck
  EC50: Not Active
